Measurements of several laboratories.
Protocols differ between the studies behind these lines.
Target: Transient receptor potential cation channel subfamily M member 6 (TRPM6, Homo sapiens, UniProt Q9BX84)

SMILES	read-out	technique	concentration	remaining binding
C[C@H]1CCN(c2nccc(-c3cnn4ncccc34)n2)C1	binding	–	1 µM	94%
CCN1CCN(Cc2ccc(C(=O)Nc3ccc(C)c(Oc4ccc5c(c4)CC(=O)N5)c3)cc2C(F)(F)F)CC1	binding	competition with immobilised ligand	1 µM	100%
CN(C)c1nccc(-c2cnn3ncccc23)n1	binding	–	1 µM	100%
O=C(NCCCN1CCOCC1)c1ccc(Nc2ncc(Cl)c(-c3ccc(Cl)s3)n2)cc1	binding	competition with immobilised ligand	1 µM	100%
N#CC1(c2ccccn2)CCN(Cc2cc(C(=O)N3CCCC3)c(=O)n3ccccc23)CC1	cell-free assay	competition with immobilised ligand	1 µM	80%
O=C(c1ccc(Nc2nccc(-c3cc4ccccc4s3)n2)cc1)N1CCC(N2CCCC2)CC1	binding	competition with immobilised ligand	1 µM	100%
CN(C)c1nccc(-c2cnc3ncccn23)n1	binding	–	1 µM	75%
CNCc1ccccc1-c1csc([C@@H](C)Nc2nc(C)nc3cc(OC)c(OC)cc23)c1	cell-free assay	competition with immobilised ligand	1 µM	91%
N[C@H]1CCN(c2nccc(-c3cnn4ncccc34)n2)C1	binding	–	1 µM	91%
Cc1nc(C2CCN(C(=O)c3ccc(OC(F)(F)F)cc3N)CC2)c2ncc(N3CCN(C)CC3)cc2n1	cell-free assay	competition with immobilised ligand	1 µM	100%
COc1ccnn2ncc(-c3ccnc(N(C)C)n3)c12	binding	–	1 µM	82%
CN([C@@H]1CCc2c(CC(=O)O)c3cc(S(C)(=O)=O)ccc3n2C1)S(=O)(=O)c1ccc(F)cc1	cell-free assay	competition with immobilised ligand	1 µM	74%
CNC(=O)[C@@H]1CC[C@@H](n2c(-c3ccc4cnccc4c3)nc3ccc(C(=O)NCc4cccc(C(N)=O)c4)cc32)C1	binding	competition with immobilised ligand	1 µM	83%
O=C(Nc1c[nH]nc1C(=O)NC1CCNCC1)c1cc(F)cc(F)c1	binding	competition with immobilised ligand	1 µM	88%
c1cncc(-c2cccc(Nc3nccc(NC4CCCCC4)n3)c2)c1	binding	competition with immobilised ligand	10 µM	97%
FC(F)(F)Oc1cccc(-c2cnc3ccc(-c4ccncc4)nn23)c1	binding	competition with immobilised ligand	5 µM	84%
COc1ccc2c(c1)O[C@@H](c1ccc(OC)c(OC)c1)C[C@H]2NC(=O)C1(c2ccc3c(c2)OC(F)(F)O3)CC1	cell-free assay	competition with immobilised ligand	1 µM	82%
COc1cnc(Nc2cccc(S(N)(=O)=O)c2)nc1N1CCN(c2ccccc2)C(=O)C1	binding	competition with immobilised ligand	1 µM	93%
CN(C)c1ncc(F)c(-c2cnn3ncccc23)n1	binding	–	1 µM	100%
O=C(c1ccc(Nc2ncc(Cl)c(-c3ccc(Cl)s3)n2)cc1)N1CCC(N2CCCC2)CC1	binding	competition with immobilised ligand	1 µM	100%
C[C@H](c1ccc(F)cc1)N(Cc1cccc(C(=O)O)c1)C(=O)c1cnc2ccccc2c1	cell-free assay	competition with immobilised ligand	1 µM	100%
